# Measured values: PMC13499490 (International Journal for Parasitology: Drugs and Drug …, 2026)
# Columns and labels:
# [1] = tested on: rabbit reticulocytes (Retic Lysate IVT kit) translating Renilla mRNA; assay: In vitro translation by rabbit reticulocyte lysate; format: biochemical; conditions: 10 µM, 1 hour, Fig. S5
# Method in brief: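 Commercial rabbit reticulocyte lysate run per kit instructions, 0.6 μg per reaction of the capped, polyadenylated Renilla luciferase mRNA used in the parasite-extract assays.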
# [2] = tested on: supplemented TCH extract translating capped and polyadenylated Renilla mRNA; assay: Miniaturized low-volume; format: biochemical, Trypanosoma cruzi; conditions: 8 μL; for % Inhibition (40 µM): Table S3, 40 µM; for inhibition of translation in T. cruzi extract (in words): 40 μM, 2 h, Fig. 3B
# [3] = Host cell cytotoxicity in infected U2OS cells; format: cell-based; conditions: human
# Method in brief: (§1)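 U2OS cells, grown in DMEM with 10% FBS at 37°C and 5% CO2, seeded at 500 cells/well in 384-well plates and infected after 24 h with 5000 Sylvio X10/1 trypomastigotes. Treated 24 h later with test compound (100 μM to 0.7 nM, 0.5% DMSO) for 48 h, with benznidazole and DMSO controls. Cells fixed in 4% paraformaldehyde, stained with DAPI and DRAQ5, imaged by high-content analysis. Amastigote-to-cell ratio normalised to untreated (100%) and non-infected (0%) wells. EC50 and CC50 from three-parameter nonlinear fit; selectivity index from mean EC50 and CC50.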
# [4] = tested on: T. cruzi amastigotes (Sylvio X10/1 clone) in U2OS cells; assay: Intracellular amastigote proliferation in infected U2OS cells; format: cell-based, Trypanosoma cruzi; conditions: for EC50: Trypanosoma cruzi, U2OS, 48 h, read-out: EC50 intracellular amastigotes; for selectivity index: from EC50 and CC50 averages, U2OS cells
# Method in brief: as §1
# [5] = tested on: T. cruzi epimastigotes (DM28c); assay: Epimastigote proliferation, SYBR Green assay; format: cell-based, Trypanosoma cruzi; conditions: for EC50: Trypanosoma cruzi, 72 h, read-out: EC50 epimastigote proliferation; for concentration for maximal inhibition / full block of epimastigote growth: growth curves; for effect on epimastigote growth (in words): Fig. S2, 1% DMSO
# [6] = tested on: protein synthesis in T. cruzi epimastigotes (WT, DM28c strain); assay: Puromycylation assay in living epimastigotes; format: cell-based, Trypanosoma cruzi; conditions: 40 μM, 1 h pre-incubation, then puromycin 10 μg/mL 15 min
# Method in brief: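 Dm28c epimastigotes at 1 × 10⁷/mL in LIT-10% FBS, preincubated 1 h at 28°C with test compound (40 μM, from DMSO), with DMSO and 5 μM cycloheximide controls. Puromycin at 10 μg/mL, 15 min, 28°C; cells RIPA-lysed. 20 μg protein run on 10% SDS-PAGE and blotted with anti-puromycin mAb (1:100, overnight, 4°C), then IRDye680 secondary; anti-aldolase loading control. 150–20 kDa signal quantified relative to DMSO; 2–4 independent experiments.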
# [7] = tested on: Plasmodium falciparum; conditions: ref Plouffe et al., 2008; cited from earlier work
# [8] = tested on: T. cruzi amastigotes (DM28c parasite strain) in Vero cells; assay: Amastigote proliferation and cytotoxicity in Vero cells; format: cell-based, Trypanosoma cruzi; conditions: DM28c trypomastigotes, Fig. S6
# [9] = tested on: T. cruzi extracts (TCH) translating capped and polyadenylated Renilla luciferase reporter mRNA; format: biochemical, Trypanosoma cruzi; conditions: for concentration above which translation was fully inhibited: Fig. 3C; for % Inhibition: initial screen, 40 μM, Renilla luciferase signal relative to DMSO
# [10] = tested on: PAK4; conditions: mammalian cells; ref Pereira-Veiga et al., 2025; cited from earlier work
# [11] = tested on: T. cruzi parasite extract translating Renilla mRNA; assay: Miniaturized 5 μL T. cruzi in vitro translation assay; format: biochemical, Trypanosoma cruzi; conditions: 5 μl format, 40 μM, Fig. 5D
# Method in brief: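 Extract from DM28c-derived epimastigotes, lysed by nitrogen cavitation; the 30,000 × g supernatant was supplemented with translation buffer containing ATP, GTP, creatine phosphate/kinase, amino acids and spermidine. Reaction of 5 μL: 2 μL lysate, 1 μL test compound (40 μM), 2 μL SP6-transcribed capped, polyadenylated spliced-leader–Renilla luciferase mRNA (22 ng). Luminescence read after adding Renilla luciferase reagent.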
smiles,measurement,setting,value
COc1ccccc1Nc1nc(NCC2CCCO2)c2ccccc2n1 (stereo not drawn) [Compound 39G],inhibition of protein synthesis by reticulocyte lysate (in words),[1],did not inhibit
same,% Inhibition (40 µM),[2],over 50%
same,CC50 at 48 h,[3],33 ± 20 µM
same,EC50,[4],0.08 ± 0.07 µM
same,selectivity index,[4],~415
same,EC50,[5],2.8 ± 0.2 µM
same,concentration for maximal inhibition / full block of epimastigote growth,[5],~15 µM
same,puromycin incorporation into elongating protein chains (in words),[6],inhibited puromycin incorporation
same,Plasmodium falciparum inhibition (in words),[7],P. falciparum inhibitors
same,EC50 and CC50 values compared with the U2OS/Sylvio experiment (in words),[8],slightly high values
Cl.Clc1cccc(Nc2nc(N3CCOCC3)c3ccccc3n2)c1 [Compound 39K],% Inhibition (40 µM),[2],over 50%
"NC[C@@H]1O[C@H](O[C@H]2[C@@H](O)[C@H](O[C@@H]3[C@@H](O)[C@H](N)C[C@H](N)[C@H]3O[C@H]3O[C@H](CO)[C@@H](O)[C@H](O)[C@H]3N)O[C@@H]2CO)[C@H](N)[C@@H](O)[C@@H]1O [Paromomycin, reference compound]",inhibition of translation in T. cruzi extract (in words),[2],did not inhibit translation
same,inhibition of translation in T. cruzi extract (in words),[2]; listed as paromomycin,had no effect
same,effect on epimastigote growth (in words),[5],did not affect parasite growth
same,effect on epimastigote growth (in words),[5]; listed as paromomycin,did not impact T. cruzi proliferation
Cl.c1ccc(CNc2nc(NCC3CCCO3)c3ccccc3n2)nc1 (stereo not drawn) [Compound 39M],% Inhibition (40 µM),[2],less than 40%
CN[C@@H]1C[C@H](N)[C@@H](O)[C@H](O[C@H]2O[C@H](CO)[C@H](O)[C@@H]3O[C@@]4(O[C@@H]23)O[C@H]([C@H](N)CO)[C@H](O)[C@H](O)[C@H]4O)[C@H]1O [hygromycin],concentration above which translation was fully inhibited,[9],above 50 nM
Cl.Fc1ccc(Nc2nc(NCC3CCCO3)c3ccccc3n2)cc1 (stereo not drawn) [Compound 39D],puromycin incorporation into elongating protein chains (in words),[6],inhibited puromycin incorporation
CN(C)c1nc(NCC2CCCO2)c2ccccc2n1.Cl (stereo not drawn) [Compound 39F],% Inhibition (40 µM),[2],around 50%
Cc1ccc2c(c1)sc(-c1ccc(N(C)C)cc1)[n+]2C.[I-] [Compound 43],puromycin incorporation into elongating protein chains (in words),[6],inhibited puromycin incorporation
Cl.Fc1cccc(Nc2nc(NCC3CCCO3)c3ccccc3n2)c1 (stereo not drawn) [Compound 39A],% Inhibition (40 µM),[2],over 50%
c1ccc2c(NCC3CCCO3)nc(Nc3ccncc3)nc2c1 (stereo not drawn) [Compound 39C],% Inhibition (40 µM),[2],around 50%
Fc1ccccc1Nc1nc(NCC2CCCO2)c2ccccc2n1 (stereo not drawn) [Compound 39H],% Inhibition (40 µM),[2]; 40 µM,over 50%
same,CC50 at 48 h,[3],84 ± 40 µM
same,EC50,[4],0.4 ± 0.2 µM
same,selectivity index,[4],~200
same,EC50,[5],4.8 ± 2 µM
same,concentration for maximal inhibition / full block of epimastigote growth,[5],> 50 µM
same,puromycin incorporation into elongating protein chains (in words),[6],inhibited puromycin incorporation
same,Plasmodium falciparum inhibition (in words),[7],P. falciparum inhibitors
same,EC50 and CC50 values compared with the U2OS/Sylvio experiment (in words),[8],Comparable values
Cl.OCCNc1nc(NCC2CCCO2)c2ccccc2n1 (stereo not drawn) [Compound 39I],% Inhibition (40 µM),[2],over 50%
Cl.Oc1ccc(Nc2nc(NCC3CCCO3)c3ccccc3n2)cc1 (stereo not drawn) [Compound 39B],% Inhibition (40 µM),[2],over 50%
COc1cccc(Nc2nc(NCC3CCCO3)c3ccccc3n2)c1.Cl (stereo not drawn) [Compound 39],PAK4 inhibition (in words),[10],inhibit PAK4
same,% Inhibition,[9],~20%
same,inhibition of in vitro translation (in words),[11],clear inhibition
same,puromycin incorporation into elongating protein chains (in words),[6],inhibited puromycin incorporation
Cl.OCCNc1nc(Nc2ccccc2)nc2ccccc12 [Compound 39L],% Inhibition (40 µM),[2]; 40 µM,around 50%
"C[C@@H]1[C@H](O)[C@@H](C)/C=C/C=C/C=C/C=C/C=C/C=C/C=C/[C@H](O[C@@H]2O[C@H](C)[C@@H](O)[C@H](N)[C@@H]2O)C[C@@H]2O[C@](O)(C[C@@H](O)C[C@@H](O)[C@H](O)CC[C@@H](O)C[C@@H](O)CC(=O)O[C@H]1C)C[C@H](O)[C@H]2C(=O)O [Compound 108, Amphotericin B]",% Inhibition,[9],~100%
c1ccc(Nc2nc(NCC3CCCO3)c3ccccc3n2)cc1 (stereo not drawn) [Compound 97],Plasmodium falciparum inhibition (in words),[7],inhibit Plasmodium falciparum
CC1CCC(C(C)C)C(OC(=O)Cn2c(-c3ccc(Br)cc3)[n+](C)c3ccccc32)C1.[Cl-] (stereo not drawn) [Compound 3],% Inhibition,[9],~20%
C[C@@H]1C[C@@H]([C@H](O)CC2CC(=O)NC(=O)C2)C(=O)[C@@H](C)C1 [cycloheximide],concentration above which translation was fully inhibited,[9],above 0.5 μM
